TLR9-MyD88 block: blocks human TLR9 binding to MyD88; Q9NR96+Q99836; CHO BLA complementation TLR9-MyD88, CCF4 FRET ratio; inhibition, % at 4.98 µM; 0.21% of 340,000 active; AID 504734;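 active = inhibition above the mean over all tested compounds plus 3 SD, cut at about 21% in these data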;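 also: 0% = DMSO only wells and 100% = clavulanate BLA inhibitor control wells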
NOD2-RIPK2 inh: inhibitors of human NOD2-RIPK2 interaction | inhibition, % at 4.98 µM | CHO BLA complementation NOD2-RIPK2, CCF4 ratio | 0.38% of 360,000 active; in the data active = inhibition above about 21%;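 also: 0% = vehicle only and 100% = reference blocker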
Target sequence (O43353 whole entry, looked up): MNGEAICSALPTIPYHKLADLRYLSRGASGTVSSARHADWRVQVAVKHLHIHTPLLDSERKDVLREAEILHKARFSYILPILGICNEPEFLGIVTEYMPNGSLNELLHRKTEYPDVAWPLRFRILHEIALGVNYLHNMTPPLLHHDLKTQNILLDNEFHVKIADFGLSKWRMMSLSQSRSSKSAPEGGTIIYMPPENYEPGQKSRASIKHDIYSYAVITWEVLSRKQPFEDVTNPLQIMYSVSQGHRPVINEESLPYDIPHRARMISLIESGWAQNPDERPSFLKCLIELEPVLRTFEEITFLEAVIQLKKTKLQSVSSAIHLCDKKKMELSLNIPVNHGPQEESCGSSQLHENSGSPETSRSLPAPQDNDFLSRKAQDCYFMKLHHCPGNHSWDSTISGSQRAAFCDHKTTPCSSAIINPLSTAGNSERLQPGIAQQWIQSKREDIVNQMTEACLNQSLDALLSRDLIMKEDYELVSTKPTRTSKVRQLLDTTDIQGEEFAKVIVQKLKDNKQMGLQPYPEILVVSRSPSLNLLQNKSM
Hep lipid drop: modulators of hepatic lipid droplet formation | inhibition, % at 6.5 µM | AML12 mouse hepatocytes, oleate lipid droplets, BODIPY imaging | 0.4% of 240,000 active | AID 1656;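 active = lipid droplet intensity inhibited by at least 50%, with more than 500 cells counted; inconclusive = wells with under 300 cells, treated as cytotoxic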
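Material: mouse AML12 hepatocyte cell line, fixed after treatment; Timing: compound with oleate, overnight; Technique: high-content imaging of BODIPY-stained droplets and DAPI nuclei; Probe or stimulus: oleate, 100 µM final; Dosing: compound at 6.5 µM only.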
SR-BI DiI-HDL act: SR-BI HDL lipid transfer activation. CHO ldlA[mSR-BI] cells, DiI-HDL uptake fluorescence, 3 h; 100 = double the neutral-control signal. activation, % at 12.5 µM. 0.096% of 320,000 active. AID 504775;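 active = mean replicate activation of at least 60% and every replicate at or above 60%; inconclusive = mean or all-replicate condition met, but not both; inactive = mean below 60% and not all replicates reaching 60%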;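 also: 0% = median plate neutral-control signal and 100% = twice that signal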
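Assay system: CHO ldlA[mSR-BI] cells, LDL receptor-null, SR-BI overexpressing; medium: Ham's F12 with 0.5% BSA, HEPES 25 mM, pH 7.4; also added: DiI-HDL 10 µg/mL; timing: 3 h uptake period with compound, 37 °C; signal: DiI fluorescence, bottom read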
SR-BI DiI inh: inhibitors of mouse SR-BI mediated HDL lipid uptake | Q61009 | ldlA[mSR-BI] CHO cells, DiI-HDL uptake fluorescence, 3 h | inhibition, % at 12.5 µM | 0.96% of 320,000 active;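 active = mean replicate inhibition of at least 70% and a set share of replicates each scoring 70 or more; inconclusive = meets just one of the two criteria; inactive = fails both criteria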;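 also: 0% = median of neutral control wells and 100% = median of positive control wells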
TLR4 MyD88 comp: blocks binding of human TLR4 to MyD88. O00206+Q99836. HeLa CL3-4 TLR4/MyD88 BLA complementation, FRET ratio. inhibition, % at 8.4 µM. 0.18% of 200,000 active. AID 861; in the data active = inhibition above about 25%;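 also: 0% = vehicle and 100% = reference inhibitor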
Starred values were filed as active, the others as inactive; ? = inconclusive; / = no result given. A selection: hits, their analogues and other compounds. The true share with any hit is near 1.6%.

SMILES	TLR9-MyD88 block	NOD2-RIPK2 inh	Hep lipid drop	SR-BI DiI-HDL act	SR-BI DiI inh	TLR4 MyD88 comp
O=C(N/N=C/c1ccc(O)c(O)c1O)/C(=C/c1ccc([N+](=O)[O-])cc1)NC(=O)c1ccccc1	-3	-4	-6	-98	98*	8
Cc1ccccc1SCC(=O)NNC(=O)c1ccccc1O	1	-5	1	-79	79*	/
CC(C)Nc1nnc(SCC(=O)Nc2ccc3c(c2)C(=O)c2ccccc2C3=O)s1	4	-6	22	-27	27	-11
Cc1cc(NC(=O)COC(=O)c2cc([N+](=O)[O-])ccc2N2CCOCC2)ccc1Br	-15	1	/	-71	71*	/
CNC(=S)N1N=C(c2ccc(Br)cc2)CC1c1ccc(Br)cc1 (stereo unspecified)	5	-5	-4	-20	20	-9
O=C(CN(c1cccc(C(F)(F)F)c1)S(=O)(=O)c1ccc(Cl)c([N+](=O)[O-])c1)NCc1ccccc1	-3	-12	2	27	-27	14
Cc1cc(SCC(=O)Nc2cccc(S(=O)(=O)N3CCOCC3)c2)nc2ccccc12	-8	-2	-20	-79	79*	-11
Cc1nn(Cc2ccccc2Cl)c(C)c1NC(=O)c1cc(-c2ccc(F)cc2)on1	2	-10	-1	-80	80*	-2
Cc1ccc(C(=O)NNC(=O)c2ccccc2O)cc1S(=O)(=O)N1CCCCC1	4	-4	/	-78	78*	/
CCn1c(O)c(N=NC(=O)C(O)c2ccccc2)c2ccccc21 (stereo unspecified)	-5	10	0	13	-13	/
CCOc1ccc(CCNC(=O)CSc2nnnn2C)cc1OCC	-8	-2	0	25	-25	-4
CCN(CC)S(=O)(=O)c1ccc(Cl)c(NC(=S)NC(=O)C2CCCC2)c1	1	-8	/	-71	71*	/
COc1ccc(/C(C)=N/NC(=O)c2ccc(CSc3cccc4cccnc34)cc2)cc1OC	1	4	/	-90	90*	-6
O=C1CCCN1CCCNc1nc(NCc2ccccc2)nc2ccsc12	/	-18	/	/	/	/
CCN(Cc1cc2cc(C)ccc2[nH]c1=O)C(=O)c1cccc([N+](=O)[O-])c1	5	-3	1	/	/	/
COCCNC(=O)CSc1cc(=O)n(C)c2cc(Cl)ccc12	2	-12	-8	13	-13	-3
Cc1cccc(Nc2nc(-c3ccncc3)cs2)c1	-2	-4	?	-49	49	-4
COc1ccc(-c2cc(C(=O)Nc3c(C)nn(Cc4ccccc4)c3C)no2)cc1	-1	1	-41	-76	76*	7
CCOC(=O)CCCCCC(=O)Nc1ccc2c(c1)CC(=O)N([C@H](C)CO)C[C@H](C)[C@H](CN(C)S(=O)(=O)c1ccc(OC)cc1)O2	-8	-1	/	0	0	/
CC(Oc1ccc(Cl)cc1Cl)C(=O)Nc1ccc2oc(-c3ccncc3)nc2c1 (stereo unspecified)	1	-9	1	-78	78*	0
O=C(c1ccncc1)N1N=C(c2ccc(Br)cc2)CC1c1ccccc1O (stereo unspecified)	-8	4	-5	-75	75*	/
CCc1ccc(OCc2cccc(C(=O)N/N=C\c3cnn(C)c3C)c2)cc1	3	-7	-16	-92	92*	/
Oc1ccccc1/C=N/NC(=S)NC1CC2CC1C1C=CCC21 (stereo unspecified)	8	5	-2	-85	85*	/
COC(=O)C1=COC(C)C2CN3CCc4c([nH]c5cc(OC)c(OC)cc45)C3CC12 (stereo unspecified)	-10	0	8	-12	12	/
O=C(Nc1cccc(C(F)(F)F)c1)Nc1ccc(N2CCCC2)c(S(=O)(=O)Nc2ccccc2Cl)c1	2	8	-7	-91	91*	-2
SMILES	TLR9-MyD88 block	NOD2-RIPK2 inh	Hep lipid drop	SR-BI DiI-HDL act	SR-BI DiI inh	TLR4 MyD88 comp
COc1ccc(-c2ccc(-c3nc4c(c(=O)[nH]c(=O)n4Cc4ccccc4)n3C)o2)c([N+](=O)[O-])c1	-1	-5	5	-72	72*	-8
CC(C)[C@H](NC(=O)[C@@H]1Cc2ccccc2CN1C(=O)OC(C)(C)C)C(=O)NC1CCCC1	-11	-11	-2	-3	3	/
COc1ccc(/C=C/C(=O)c2ccccc2)c(OC)c1	3	-6	-3	-7	7	2
COc1cc(NC(=O)c2ccc(C)cc2C)ccc1NC(=O)c1cccs1	-8	2	/	-84	84*	/
CCOC(=O)C(=Cc1ccc(-c2ccsc2C(=O)OC)o1)C(=O)OCC	-12	-2	/	-76	76*	2
COc1ccc(NC(=O)c2cccc(N3C(=O)c4ccc(C(=O)Nc5ccc(OC)c(O)c5)cc4C3=O)c2)cc1O	1	4	-13	-53	53	/
O=S(=O)(O)c1cccc(N=Nc2c(O)ccc3ccccc23)c1	0	1	17	26	-26	/
CS(=O)(=O)N1CCC(C(=O)Nc2cccc(Br)c2)CC1	-1	15	9	-4	4	/
CC(=O)Oc1ccc(-c2ccc(C(=O)Nc3cccc(S(=O)(=O)N4CCOCC4)c3)cc2)cc1	6	-14	-3	-81	81*	-10
CN1CCS/C1=C/C=C1\SC(=S)N(CC(=O)O)C1=O	-1	-6	3	8	-8	2
COc1ccc(-c2cc(C(=O)OCC(=O)NC3CC3)c3ccccc3n2)cc1OC	-8	-9	/	-72	72*	/
CCN1C(=O)/C(=C2/C(=O)N3c4c(cc(OC(C)=O)cc42)C(C)=CC3(C)C)SC1=S	0	-2	18	-86	86*	4
COc1ccc(-c2cc(C(=O)Nc3c(C)n(C)n(-c4ccccc4)c3=O)c3ccccc3n2)cc1OC	-1	1	1	-92	92*	/
CC(=O)Nc1ccc(N2CCOCC2)c(S(=O)(=O)Nc2ccccc2Cl)c1	4	1	/	/	/	/
Cc1ccc(C)c2sc(NC(=O)c3ccc(N4CCCCC4)c([N+](=O)[O-])c3)nc12	2	-8	/	-71	71*	1
C/C(CCc1ccc2c(c1)OCO2)=N\NC(=S)NC(C)C	2	0	-4	-77	77*	-8
COc1ccc(C)cc1NC(=O)NNC(=O)C(C)Oc1ccc(F)cc1Cl (stereo unspecified)	-2	-4	-2	-61	61	/
CN(C(=O)c1cccc(NC(=O)Cc2ccc(NC(=O)C3CCCN(C(=O)C4CCCC4)C3)cc2)c1)C1CC1 (stereo unspecified)	-6	-10	/	-76	76*	/
CCOC(=O)c1ccc(N2C(=O)CC(SCC(=O)Nc3ccc(S(N)(=O)=O)cc3)C2=O)cc1 (stereo unspecified)	2	-3	11	-35	35	1
CSCCC1NC(=O)C(C(C)=NNC(N)=O)=C1O (stereo unspecified)	-18	3	/	4	-4	/
CCC(C)(C)C1CCC(NC(=O)c2ccc(S(=O)(=O)N3CCOCC3)cc2)CC1 (stereo unspecified)	2	3	/	67*	-67	/
CC(C)(O)CC[C@@H](O)[C@](C)(O)[C@H]1CC[C@@]2(O)C3=CC(=O)[C@@H]4C[C@@H](O)[C@@H](O)C[C@]4(C)[C@H]3CC[C@]12C	-3	1	/	10	-10	/
CCOc1cccc(CN2CCC(Oc3ccc(C(=O)N4CCCC4)cc3)CC2)c1O	-2	0	/	/	/	/

Source: PubChem BioAssay
